Converted amounts (≈) assume the structure as drawn.
Columns and labels:
Assay type in all cases: functional, cell-based
[1] = tested on: P388; assay: Antitumor activity against mouse P388 cells
In short: (§1)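 Cells from four lines (P-388, A-549, HT-29, MEL-28) were tested in parallel with reference standards. Activity was read out as IC50 in […], using a previously published antitumor assay protocol.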

[2] = tested on: A549; assay: Antitumor activity against human A549 cells; in short: as §1
[3] = tested on: HT-29; assay: Antitumor activity against human HT-29 cells; in short: as §1
[4] = Antitumor activity against human SK MEL28 cells; settings: SK-MEL-28; in short: as §1

## CC1(C)CCC[C@]2(C)[C@@H]3C(=CO[C@@H]3O)CC[C@@H]12
[1]
  IC50: 0.5 µg/mL (≈ 2.12 µM)
[2]
  IC50: 0.5 µg/mL (≈ 2.12 µM)
[3]
  IC50: 1 µg/mL (≈ 4.23 µM)
[4]
  IC50: 1 µg/mL (≈ 4.23 µM)

## COc1cccc2c1C(=O)c1c(O)c3c(c(O)c1C2=O)C[C@@](O)(C(=O)CO)C[C@@H]3O[C@H]1C[C@H](N)[C@H](O)[C@H](C)O1.Cl [DOXORUBICIN HYDROCHLORIDE]
[1]
  IC50: 0.1 µg/mL
[2]
  IC50: 0.025 µg/mL
[3]
  IC50: 0.5 µg/mL
[4]
  IC50: 0.5 µg/mL

## O=c1[nH]cc(F)c(=O)[nH]1 [FLUOROURACIL]
[1]
  IC50: 0.02 µg/mL (≈ 0.154 µM)
[2]
  IC50: 0.1 µg/mL (≈ 0.769 µM)
[3]
  IC50: 0.1 µg/mL (≈ 0.769 µM)
[4]
  IC50: 0.1 µg/mL (≈ 0.769 µM)

## CN(Cc1cnc2nc(N)nc(N)c2n1)c1ccc(C(=O)N[C@@H](CCC(=O)O)C(=O)O)cc1 [METHOTREXATE]
[1]
  IC50: 0.002 µg/mL (≈ 0.0044 µM)
[2]
  IC50: 0.005 µg/mL (≈ 0.011 µM)
[3]
  IC50: 0.01 µg/mL (≈ 0.022 µM)
[4]
  IC50: 0.01 µg/mL (≈ 0.022 µM)

## CC1(C)CCC[C@]2(C)[C@@H](C=O)C(C=O)=CC[C@@H]12 [POLYGODIAL]
[1]
  IC50: 1.2 µg/mL (≈ 5.12 µM)
[2]
  IC50: 2.5 µg/mL (≈ 10.7 µM)
[3]
  IC50: 2.5 µg/mL (≈ 10.7 µM)
[4]
  IC50: 2.5 µg/mL (≈ 10.7 µM)

— ChEMBL document CHEMBL1144135, “Synthesis of 11,12-epoxydrim-8,12-en-11-ol, 11,12-diacetoxydrimane, and warburganal from (-)-sclareol” (J Nat Prod, 1999)
